Values after ≈ are worked out from the molar mass of the structure shown.
Tests used:
Type in all cases: functional
Candida albicans [1] = assay: Antifungal activity against clinical isolates of Candida albicans 2367 after 48 hrs by disc diffusion assay
Method in brief: (§1)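 Cells grown in YPD were mixed at 10^3 cells/ml into molten agar (about 40 °C) and poured into plates. Test compound at 1/2×MIC, MIC and 2×MIC was spotted on filter discs on the set agar, with fluconazole and 1% DMSO as positive and vehicle controls. Plates were incubated 48 h at 37 °C, then inhibition zone diameters were recorded in mm.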

Candida albicans [2] = assay: Antifungal activity against clinical isolates of Candida albicans 2779 after 48 hrs by disc diffusion assay; method in brief: as §1
Candida tropicalis [3] = assay: Antifungal activity against clinical isolates of Candida tropicalis 2029 after 48 hrs by disc diffusion assay; method in brief: as §1
Candida tropicalis [4] = assay: Antifungal activity against clinical isolates of Candida tropicalis 2356 after 48 hrs by disc diffusion assay; method in brief: as §1
Candida albicans [5] = assay: Inhibition of ergosterol biosynthesis in Candida albicans ATCC 10261 assessed as ergosterol content after 16 hrs by spectrophotometer analysis; design: scale not given: the % may be the effect or the level left
Method in brief: (§2)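 Cells were pelleted, washed, weighed wet, and saponified in 3 mL 25% alcoholic KOH at 85 °C for 1 h. Sterols were extracted with 1 mL water plus 3 mL n-heptane. Ergosterol content is expressed relative to untreated control cells.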

Candida tropicalis [6] = assay: Inhibition of ergosterol biosynthesis in Candida tropicalis ATCC 750 assessed as ergosterol content after 16 hrs by spectrophotometer analysis; design: scale not given: the % may be the effect or the level left; method in brief: as §2
Candida albicans [7] = assay: Inhibition of ergosterol biosynthesis in Candida albicans 2323 assessed as ergosterol content after 16 hrs by spectrophotometer analysis; design: scale not given: the % may be the effect or the level left; method in brief: as §2
Candida albicans [8] = assay: Inhibition of ergosterol biosynthesis in Candida albicans 2367 assessed as ergosterol content after 16 hrs by spectrophotometer analysis; design: scale not given: the % may be the effect or the level left; method in brief: as §2
Candida albicans [9] = assay: Inhibition of ergosterol biosynthesis in Candida albicans 2779 assessed as ergosterol content after 16 hrs by spectrophotometer analysis; design: scale not given: the % may be the effect or the level left; method in brief: as §2
Candida tropicalis [10] = assay: Inhibition of ergosterol biosynthesis in Candida tropicalis 2029 assessed as ergosterol content after 16 hrs by spectrophotometer analysis; design: scale not given: the % may be the effect or the level left; method in brief: as §2
Candida tropicalis [11] = assay: Inhibition of ergosterol biosynthesis in Candida tropicalis 2356 assessed as ergosterol content after 16 hrs by spectrophotometer analysis; design: scale not given: the % may be the effect or the level left; method in brief: as §2
Candida albicans [12] = assay: Antifungal activity against Candida albicans ATCC 10261 by broth microdilution assay
Method in brief: (§3)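 CLSI M27-A3 broth microdilution. Compounds diluted to 1 mg/ml in 1% DMSO. Fluconazole (1 mg/ml) served as positive control, 1% DMSO as vehicle control, with media and culture controls. Triplicate at each concentration, repeated thrice. Inocula came from YPDA stocks subcultured in broth for 48 h at 37 °C.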

Candida tropicalis [13] = assay: Antifungal activity against Candida tropicalis ATCC 750 by broth microdilution assay; method in brief: as §3
Candida albicans [14] = assay: Antifungal activity against clinical isolates of Candida albicans 2323 by broth microdilution assay; method in brief: as §3
Candida albicans [15] = assay: Antifungal activity against clinical isolates of Candida albicans 2367 by broth microdilution assay; method in brief: as §3
Candida albicans [16] = assay: Antifungal activity against clinical isolates of Candida albicans 2779 by broth microdilution assay; method in brief: as §3
Candida tropicalis [17] = assay: Antifungal activity against clinical isolates of Candida tropicalis 2029 by broth microdilution assay; method in brief: as §3
Candida tropicalis [18] = assay: Antifungal activity against clinical isolates of Candida tropicalis 2356 by broth microdilution assay; method in brief: as §3
Candida albicans [19] = assay: Antifungal activity against Candida albicans ATCC 10261 after 48 hrs by disc diffusion assay; method in brief: as §1
Candida tropicalis [20] = assay: Antifungal activity against Candida tropicalis ATCC 750 after 48 hrs by disc diffusion assay; method in brief: as §1
Candida albicans [21] = assay: Antifungal activity against clinical isolates of Candida albicans 2323 after 48 hrs by disc diffusion assay; method in brief: as §1

SMILES: OC(Cn1cncn1)(Cn1cncn1)c1ccc(F)cc1F [FLUCONAZOLE]
- inhibition zone (IZ) (Candida albicans [1]): 10 mm
- inhibition zone (IZ) (Candida albicans [2]): 13 mm
- inhibition zone (IZ) (Candida tropicalis [3]): 11 mm
- inhibition zone (IZ) (Candida tropicalis [4]): 8 mm
- Activity (Candida albicans [5]): 100%
- Activity (Candida tropicalis [6]): 100%
- Activity (Candida albicans [7]): 100%
- Activity (Candida albicans [8]): 100%
- Activity (Candida albicans [9]): 100%
- Activity (Candida tropicalis [10]): 100%
- Activity (Candida tropicalis [11]): 100%
- MIC (Candida albicans [12]): 8 µg/mL (≈ 26.1 µM)
- MIC (Candida tropicalis [13]): 16 µg/mL (≈ 52.2 µM)
- MIC (Candida albicans [14]): 32 µg/mL (≈ 104 µM)
- MIC (Candida albicans [15]): 16 µg/mL (≈ 52.2 µM)
- MIC (Candida albicans [16]): 32 µg/mL (≈ 104 µM)
- MIC (Candida tropicalis [17]): 32 µg/mL (≈ 104 µM)
- MIC (Candida tropicalis [18]): 62 µg/mL (≈ 202 µM)
- inhibition zone (IZ) (Candida albicans [19]): 11 mm
- inhibition zone (IZ) (Candida tropicalis [20]): 16 mm
- inhibition zone (IZ) (Candida albicans [21]): 9 mm

From ChEMBL document CHEMBL3593207, “Imidazole clubbed 1,3,4-oxadiazole derivatives as potential antifungal agents” (2015)
